In ChEMBL document CHEMBL4513216, “Probing the Open Global Health Chemical Diversity Library for Multistage-Active Starting Points for Next-Generation Antimalarials” (ACS Infect Dis, 2020):

Test: Toxicity liver stage against HepG2, at 10uM
Format: cell-based
Parameters: test concentration 10 uM, cell line HepG2-A16-CD81EGFP
Settings: human, HepG2-A16-CD81EGFP cells; read-out: INHIBITION
How it was run: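 Uninfected HepG2-A16-CD81EGFP cells, 3 × 10^3 per well, 1536-well, plated on prespotted compound at 10 μM final, parasite-free screening media added to match infected plates; puromycin 10 μM positive, DMSO 0.5% negative; run in parallel with 48 h PbLuc assay at 37 °C, 5% CO2; viability by CellTiter-Glo luminescence, normalized to controls.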

SMILES | cytotoxicity at 10 µM
CCS(=O)(=O)c1ccc2oc([C@H]3CCN(Cc4cccnc4)C3)nc2c1 | 19.7%
O=C1N(C2CCCCC2)C[C@H]2CN(C3CCC3)CCN12 | 6.44%
COC(=O)[C@@H]1Cc2ncn(C)c2CN1S(=O)(=O)c1cccs1 | -6.25%
O=C(NCCC1=CCCCC1)c1[nH]nc2c1CCCC2 | -80.4%
CCCN1CCc2nc(SCc3ccc(F)cc3)[nH]c(=O)c2C1 | -3.37%
CC(C)N1C[C@@H](CO)[C@H](c2ccccc2)S1(=O)=O | -1.94%
O=C1NCCN1C(CNS(=O)(=O)C1CC1)Cc1cccc(F)c1 (centres undefined) | -3.09%
CN(C)C(=O)NC1COC2(CCN(C(=O)c3ccc(Cl)cc3)CC2)C1 (centres undefined) | 0.994%
Cn1cccc1C(=O)N1CCC2(CC1)CCN2S(C)(=O)=O | 8.73%
CN(C)S(=O)(=O)NCC1OCCc2cn(CC3CCOCC3)nc21 (centres undefined) | 7.4%
COCCN1CCC2(CCCN(C(=O)c3ccoc3C)C2)C1=O (centres undefined) | 0.369%
O=C1CC(c2ccccc2C(F)(F)F)c2sc(N3CCOCC3)nc2N1 (centres undefined) | 9.18%
Cc1nn(CC(=O)Nc2ccon2)cc1Br | 4.95%
CCn1cc(Cl)c(C(=O)NCCCO)n1 | 6.42%
COCC(=O)Nc1nn(Cc2ccc(F)cc2)cc1Cl | 7.19%
Cc1cc(C(=O)N2CCCC(c3nc(C)no3)C2)on1 (centres undefined) | 6.93%
COCC(=O)NCCCn1ncc2c(C)cccc21 | 7.55%
CN1CCCC1c1ccnc2nccn12 (centres undefined) | 6.84%
Fc1ccccc1-c1cccc(C2CCCN(C3CCOCC3)C2)n1 (centres undefined) | 0.22%
CNC(=O)CCc1cc(C)nc(C2CCN(c3ccccc3)CC2)c1 | 3.56%
CSc1nnc(C2CCN(C(=O)N3CCCC3)CC2)n1C(C)C | 8.54%
CO[C@H]1CN(Cc2nc3ccccc3n2C)CC[C@@]12CCCO2 | 2.5%
CN(C)c1nccc(C2CN(S(C)(=O)=O)C2)n1 | 6.95%

SMILES | cytotoxicity at 10 µM
CCn1c(C)nc2cc(NC(=O)C3CN(C(C)=O)C3)ccc21 | 3.46%
O=C(CO)N1CCC(c2ccnc(Nc3cc(C(F)(F)F)ccn3)n2)C1 (centres undefined) | 18%
CCC(NC(=O)c1ccco1)c1nc(C(F)(F)F)cs1 (centres undefined) | -0.183%
CS(=O)(=O)CCC(=O)N1CCC(c2ccc(F)c(F)c2)CC1 | 7.09%
COCC(O)CNC(=O)Nc1ccc(Cl)cc1-n1cccc1 (centres undefined) | -6.93%
COc1cc(NCCNC(=O)c2cc[nH]c2C)cc(OC)c1 | -4.33%
CC(C)CC1COCCN1C(=O)Cc1cccs1 (centres undefined) | 5.84%
Cc1ccc(NC(=O)N(C)C)c(C(=O)OCC(=O)NC2CCCC2)c1 | -8.03%
COc1ccc(-c2cnc(CN(CC(N)=O)C3CCCC3)o2)cc1 | -7.95%
Cc1nc2n(n1)CC(NCCc1cccs1)CC2 (centres undefined) | -9.77%
O=C(CS(=O)(=O)Cc1nnnn1C1CC1)NCC1CC1 | 16.6%
O=S(=O)(Cc1ccccc1F)N1CCCC1c1nnc2n1CCCCC2 (centres undefined) | 7.17%
CC(NC(=O)COc1ccccc1C(=O)O)c1ccc(F)cc1 (centres undefined) | -1.11%
O=c1[nH]ncc(NCCOc2ccc3c(c2)OCO3)c1Cl | 3.1%
Cc1ccc(C(=O)Nc2cccc3c2C(=O)NC3)c(C)n1 | 0.102%
Cc1nc(CNCC(C)c2nc3ccccc3o2)cs1 (centres undefined) | 14.5%
CC(C)(C)c1cc(NC(=O)CN2CCCCC2Cn2cncn2)on1 (centres undefined) | 0.0788%
CC1(C)CCC(C(=O)N2CCCO2)c2ccccc21 (centres undefined) | -0.636%
Cc1oc(CN(C)C(=O)c2ccc(C(F)(F)F)cc2)cc1C(=O)O | 9.08%
Cc1noc(C)c1Cc1nc(N(C)C)no1 | 9.21%
CCC(Nc1nnnn1-c1ccccc1)C(=O)Nc1nc(C)cs1 (centres undefined) | -23%
CCC(Nc1nnnn1-c1ccccc1)C(=O)NCc1ccsc1 (centres undefined) | -3.56%
CNC(=O)c1ccccc1NCc1ncnn1C | -0.393%

SMILES | cytotoxicity at 10 µM
O=S(=O)(CCC1CCCO1)NCc1ncc(-c2ccccc2)o1 (centres undefined) | 3.7%
CCS(=O)(=O)c1ccc2c(c1)N1CCS(=O)(=O)N=C1O2 | 10.3%
O=S(=O)(Nc1ccccn1)c1cc(Cl)cc2c1OCC2 | 0.38%
Cc1cccc(C(C)(C)CNC(=O)CN(C)c2cnccn2)c1 | 1.79%
CN1CC(C(=O)NCCc2ccc3c(c2)OCO3)CC1=O (centres undefined) | 2.55%
CS(=O)(=O)CCCNC1(c2cccc(F)c2)CC1 | -3.39%
O=C(NCCc1ccccc1)N1CCC(C2OCCO2)CC1 | -46.5%
Cc1cccc(Sc2nccn(C)c2=O)c1 | 3.52%
CNS(=O)(=O)c1cccc(C(C)NCc2cccc(OC)c2)c1 (centres undefined) | -12.3%
Cc1nc(C)n(CC2CCCCN2CCCS(=O)(=O)N(C)C)n1 (centres undefined) | -18.5%
COC(=O)C(C)(C)NC(=O)C1CC(=O)N(C2CCCC2)C1 (centres undefined) | -10.3%
OCC1(O)CCN(Cc2noc(-c3ccccc3)n2)CC1 | -0.0739%
CCN1CCCCC1C(=O)N1CCc2onc(-c3ccc(Cl)cc3)c2C1 (centres undefined) | -60.1%
CCSc1ccc(C(=O)N2CCC3(CCC(=O)N(C)C3)CC2)s1 | -11.2%
CCCc1cc(C(=O)N[C@@H](CO)[C@@H](O)c2ccccc2)n(C)n1 | 4.76%
CCC(C)N(Cc1sccc1C)C(=O)c1ccc(S(C)(=O)=O)cc1 (centres undefined) | 6.7%
Cc1noc(CN(C)Cc2cnc(N3CCOCC3)nc2)n1 | -14%
NC(=O)CN1CC2(CCC1=O)CCN(Cc1cc(F)cc(F)c1)CC2 | 7.1%
C[C@@H]1CN(Cc2cccnc2)C[C@]1(C)O | -6.1%
COCCCN(C)C(=O)Cn1cccc(OC)c1=O | 7.52%
CCn1nc(C)c(C(=O)N2C[C@@H](CN(C)CCOC)[C@@H](CO)C2)c1C | 1.35%
Cc1cc(OCC(O)c2nc3c([nH]2)CC(C)(C)CNC3=O)ccc1Cl (centres undefined) | -1.57%
NC(=O)c1cc2c(nc1CCOCc1ccccc1)CCC2 | 2.99%

SMILES | cytotoxicity at 10 µM
CCN1CC2(CCN(Cc3nc(CSC)no3)CC2)CC1=O | -1.41%
CC(=O)NCc1nc(Cc2cccc(Cl)c2)nn1C1CCN(C)CC1 | -1.12%
CN(Cc1ccno1)c1nc(C2CCCC2)nc2c1cnn2C | 7.27%
NC1(C(=O)NCCC2CN(Cc3ccco3)CCO2)CCCC1 (centres undefined) | -1.03%
Cc1ccc(N2C[C@@H](CN3CCOCC3)[C@@H](CO)C2)nn1 | 7.13%
CN(C)C(=O)C1CCCN1C(=O)c1ccc(Cn2ccnc2)o1 (centres undefined) | -0.304%
CC(C)[C@H]1CN(CCCO)C[C@@H]1NC(=O)CCC(F)(F)F | -0.6%
CC(C)(C)n1ccc(C(=O)N2CCCC(c3ncc[nH]3)C2)c1 (centres undefined) | 2.96%
COCCS(=O)(=O)c1ncc(CN(C)CC(C)C)n1Cc1ccccc1 | -1.27%
CC(C)c1nc(CN(C)Cc2ccc(F)cc2)cs1 | -8.81%
CC(=O)c1cc(C(=O)N2CCC3(CC2)Nc2ccccc2NC3=O)cs1 | 3.54%
Cc1ccc2nc(CN3CCCC3c3cccnc3)cc(O)c2c1 (centres undefined) | 3.16%
CCOc1ccc2[nH]c(=O)c(CN3CCC(O)CC3)cc2c1 | 1.25%
CS(=O)(=O)NCc1cc2n(n1)CCCN(Cc1nc3ccccc3[nH]1)C2 | -4.55%
CN(C)S(=O)(=O)N1CCN(C(=O)c2ccc3ccn(C)c3c2)CC1 | -7.56%
CC(C)C(=O)NCC(=O)N(C)C1CCCN(CCc2ccccc2)C1 (centres undefined) | -16.9%
CCn1nc2nc(SCC(=O)O)cc(C(F)F)c2c1C | -3.78%
CCn1ncc(-c2cc(C(F)F)n3nc(CCC(=O)O)nc3n2)c1C | -9.44%
Cc1cc(C2CCCN2Cc2ccn(C)c(=O)c2)on1 (centres undefined) | -6.04%
Cc1nc(CN2CCCC(NCc3ccsc3)C2)no1 (centres undefined) | 0.504%
c1ccc(CCN2CCN(c3ccc4nncn4n3)CC2)nc1 | -7.93%
CC(Cn1cccn1)NC(=O)Nc1nccs1 (centres undefined) | -9.55%
Cc1ncc2c(n1)CCN(C(=O)Cc1c(C)noc1C)C2 | -8.55%

SMILES | cytotoxicity at 10 µM
O=C(CN1CCCC1Cn1cncn1)NCCOc1cccc(F)c1 (centres undefined) | -3.24%
COc1c(CNCCNC(=O)c2ccco2)c(C)nn1C | -5.92%
O=C1NCCN1C1CCCN(Cc2nnc(-c3ccc(F)cc3)o2)C1 (centres undefined) | -7.69%
CN1CCCC1CNC(=O)CCCOc1ccc(F)cc1 (centres undefined) | -7.67%
COC(=O)CN(C)C1CCc2ccccc21 (centres undefined) | -7.59%
CC(=O)N1CCN(C(=O)CCOc2ccc(C(C)C)cc2)CC1 | -6.51%
CCc1nc(C2CCCN(C(=O)CCn3ccccc3=O)C2)no1 (centres undefined) | -12.3%
CCc1nccn1C1CCCN(C(=O)c2csc(NC(C)=O)n2)C1 (centres undefined) | -13%
Fc1ccc([C@@H]2COC[C@H]2NCc2cccc(F)c2)cc1 | -2.92%
COc1ccc(CNC2CCC3(CCC(=O)N3)CC2)cc1 (centres undefined) | 3.59%
COc1ccc(C(=O)CN(C2=NCCCCC2)c2ccccc2)cc1 | 9.62%
CCS(=O)(=O)N1CCc2c(CN(C)Cc3ccco3)cncc2C1 | -4.85%
Cn1cc(CN2CCC3(CCC(C(=O)NCC4CC4)C3)CC2)cn1 (centres undefined) | 3.47%
CC(=O)NC1CCN(c2cc(C3CCNCC3)ccn2)CC1 | 2.93%
Cn1nc(Cn2cccn2)c2c1CN(Cc1ccoc1)C2 | -3.77%
Cc1ccc(N2C[C@@H]3CCCO[C@@H]3[C@H](N3CCCC3)C2)nn1 | 2.96%
CCn1ccnc1CN1CCNCC1C (centres undefined) | -3.03%
CN(C)c1ncnc2c1CCN(CC1CCOC1)CC2 (centres undefined) | 0.745%
CCN(CC)[C@@H]1CN(Cc2nccn2C)[C@@H]2CCCO[C@H]12 | 4.92%
Cc1cccnc1N1CC2(CCN(Cc3cnn(C)c3)C2)C1 | -5.99%
c1ccc(CN2CCc3ncnc(-c4ccsc4)c3CC2)nc1 | 3.91%
Cn1cnc2c1C(COCc1cccnc1)N(Cc1nccs1)CC2 (centres undefined) | 10.5%
